Test results: publication PMC3565245 (Current Chemical Genomics, 2012)
Where a name gives a salt, the structure may show the parent alone. Read-outs that look alike come from different tables or passages of the source.

T1: Giardia lamblia carbamate kinase (glCK) (Giardia intestinalis, UniProt A8BB85)
T1 sequence (A8BB85 1-316): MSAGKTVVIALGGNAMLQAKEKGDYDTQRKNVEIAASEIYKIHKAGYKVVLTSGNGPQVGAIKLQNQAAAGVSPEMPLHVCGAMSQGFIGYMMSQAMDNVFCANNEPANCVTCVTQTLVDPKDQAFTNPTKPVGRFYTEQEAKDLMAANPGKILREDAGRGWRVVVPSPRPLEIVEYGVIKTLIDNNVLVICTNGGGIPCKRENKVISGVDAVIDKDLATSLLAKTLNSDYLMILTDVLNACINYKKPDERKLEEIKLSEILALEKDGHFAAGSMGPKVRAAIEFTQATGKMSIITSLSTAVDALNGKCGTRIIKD

T2: glCK (Giardia intestinalis, UniProt A8BB85)
T2 sequence (A8BB85 1-316): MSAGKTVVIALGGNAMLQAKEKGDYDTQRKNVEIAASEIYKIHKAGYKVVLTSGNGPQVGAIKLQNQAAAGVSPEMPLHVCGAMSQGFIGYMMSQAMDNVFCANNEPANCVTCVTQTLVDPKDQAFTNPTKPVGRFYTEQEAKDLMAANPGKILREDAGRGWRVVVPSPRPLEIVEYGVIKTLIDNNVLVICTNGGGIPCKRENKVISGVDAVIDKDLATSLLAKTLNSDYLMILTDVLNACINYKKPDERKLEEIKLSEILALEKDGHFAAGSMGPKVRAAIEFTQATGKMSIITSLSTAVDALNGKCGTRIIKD


Columns and labels:
[1] = biological target: T1, Giardia lamblia carbamate kinase (glCK); experiment: Luminescence-based carbamate kinase assay in 1536-well format; type: biochemical; settings: for Efficacy (% Inhibition): maximal response of the fitted curve, luminescence assay
Summary of the method: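 Reaction was started with ADP/carbamoyl phosphate (final 150 µM) plus ATPLite and run 20 min at room temperature before the luminescence read. Data were normalized to DMSO and no-enzyme wells, pattern-corrected, and Hill-fitted for IC50 and efficacy.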

glCK = biological target: T2, glCK; experiment: Absorbance-based carbamate kinase assay; type: biochemical, Giardia lamblia
Summary of the method: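 Coupled absorbance assay at room temperature. glCK in 20 mM Tris-HCl pH 7.5 was preincubated 15 min with test compound (final 0.002, 0.02, 0.2, 1, 2, 20, 200 μM; enzyme final 5 nM). It was then added to substrate mix (ADP, carbamoyl phosphate, final 40 µM; 30 mM MgCl2, glucose, NADP, hexokinase, G6P dehydrogenase). NADPH was followed at 340 nm, and IC50 was derived from initial velocities.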

Giardia infection = settings: cited from earlier work
Giardia = settings: maximum screening concentration of 38.3 µM; cited from earlier work
giardiasis = giardiasis standard of care; cited from earlier work
[2] = substrate: Nc1ncnc2c1ncn2[C@@H]1O[C@H](COP(=O)(O)OP(=O)(O)O)[C@@H](O)[C@H]1O; experiment: Steady-state kinetics of glCK, luminescence assay in 384-well format; type: biochemical, Giardia lamblia; settings: other: room temperature, substrate of glCK; pH 8.0
[3] = IC50 Luminescence Assay, Table 3, secondary assay comparison

Efficacy (% Inhibition) [1]	IC50 [1, 3]	IC50 (glCK)	Molecule	further results
80.2%	6510 nM	11700 nM	O=C(O)Cc1ccc(O)c(O)c1 [3,4-Dihydroxyphenylacetic acid]	
83.6%	16300 nM	> 200000 nM	CC(C)(C)C(=O)OCOP(=O)(COCCn1cnc2c(N)ncnc21)OCOC(=O)C(C)(C)C [Adefovir dipivoxil]	
89.4%	3260 nM	> 200000 nM	CN1CCc2cccc3c2[C@H]1Cc1ccc(O)c(O)c1-3 [Apomorphine hydrochloride hemihydrate]	
81.2%			OC[C@H]1O[C@H]([S-])[C@H](O)[C@@H](O)[C@@H]1O.[Au+] [Aurothioglucose]	
82.3%			CCOC(=S)SSC(=S)OCC [Bis(ethylxanthogen)]	
79.4%	5800 nM	> 200000 nM	C[C@@](Cc1ccc(O)c(O)c1)(NN)C(=O)O [Carbidopa]	
90.5%	580 nM	1390 nM	CCN(CC)C(=S)SSC(=S)N(CC)CC [Disulfiram]	anti-giardial activities in a mouse model (Giardia infection): anti-giardial activities; activity in Giardia killing screen (>30% reduction in ATP content) (Giardia): active
77.7%			CCN(CC)C(=S)S [Ditiocarb]	activity in Giardia killing screen (>30% reduction in ATP content) (Giardia): active
84.5%			Oc1ccc(C2CNCCc3c2cc(O)c(O)c3Cl)cc1 (stereo not drawn) [Fenoldopam]	
89.2%	650 nM	11400 nM	O=C(O)c1cc(O)c(O)c(O)c1 [Gallic acid]	
77.4%	16300 nM	2700 nM	Oc1cccc(O)c1O [Pyrogallol]	
85.5%	650 nM	540 nM	O=C(O)[C@@H](S)[C@@H](S)C(=O)O [Succimer]	
			Cc1ncc([N+](=O)[O-])n1CCO [metronidazole]	single course cure rates (giardiasis): 80–95%
			CCS(=O)(=O)CCn1c([N+](=O)[O-])cnc1C [tinidazole]	single course cure rates (giardiasis): 80–95%
			glCK (Giardia lamblia ATCC 50803) (protein) MSAGKTVVIALGGNAMLQAKEKGDYDTQRKNVEIAASEIYKIHKAGYKVVLTSGNGPQVGAIKLQNQAAAGVSPEMPLHVCGAMSQGFIGYMMSQAMDNVFCANNEPANCVTCVTQTLVDPKDQAFTNPTKPVGRFYTEQEAKDLMAANPGKILREDAGRGWRVVVPSPRPLEIVEYGVIKTLIDNNVLVICTNGGGIPCKRENKVISGVDAVIDKDLATSLLAKTLNSDYLMILTDVLNACINYKKPDERKLEEIKLSEILALEKDGHFAAGSMGPKVRAAIEFTQATGKMSIITSLSTAVDALNGKCGTRIIKD	Km [2]: 58.3 ± 2.4 µM

Molecule	Efficacy (% Inhibition) [1]	IC50 [1, 3]	IC50 (glCK)	further results
Oc1cc2c(cc1O)[C@H]1c3ccccc3CN[C@@H]1CC2 (racemic) [Dihydrexidine hydrochloride]	82.9%			
O=C1C2CC=CCC2C(=O)N1SC(Cl)(Cl)Cl (stereo not drawn) [Captan]	88.6%	2590 nM	470 nM	
N.N.[Cl][Pt][Cl] [Cisplatin]	88.2%			
O=C([O-])c1ccccc1-c1c2cc(Br)c(=O)cc-2oc2[c]([Hg+])c([O-])c(Br)cc12.[Na+].[Na+].[OH-] [Mercurochrome]	93.8%			IC50 ([1]; read-out: IC50 Luminescence Assay, Table 3, secondary assay comparison): 2060 nM; IC50 (glCK; read-out: IC50 Absorbance Assay, 5 nM glCK, inhibitor up to 200 μM): 220 nM
CN(C)C(=S)SSC(=S)N(C)C [Thiram]	92.3%	4110 nM	640 nM	anti-giardial activities in a mouse model (Giardia infection): anti-giardial activities; IC50 ([1]; IC50, values of the running text, chelator class): 4100 nM; activity in Giardia killing screen (>30% reduction in ATP content) (Giardia): active
